Screening results deposited in PubChem BioAssay by Johns Hopkins Ion Channel Center.
MrgX1 ag: activates human MrgX1 receptor signaling; Q96LB2; MrgX1-HEK293 cells, Fluo-4 calcium fluorescence, agonist mode; hits give high values; B-score at 10 µM; actives 0.44% (n = 310,000); AID 588627;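 active = calcium response B-score plate-corrected fluorescence ratio at least 3 library SD, with starting fluorescence B-score inside 5 SD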
Target sequence (Q96LB2 whole entry, looked up): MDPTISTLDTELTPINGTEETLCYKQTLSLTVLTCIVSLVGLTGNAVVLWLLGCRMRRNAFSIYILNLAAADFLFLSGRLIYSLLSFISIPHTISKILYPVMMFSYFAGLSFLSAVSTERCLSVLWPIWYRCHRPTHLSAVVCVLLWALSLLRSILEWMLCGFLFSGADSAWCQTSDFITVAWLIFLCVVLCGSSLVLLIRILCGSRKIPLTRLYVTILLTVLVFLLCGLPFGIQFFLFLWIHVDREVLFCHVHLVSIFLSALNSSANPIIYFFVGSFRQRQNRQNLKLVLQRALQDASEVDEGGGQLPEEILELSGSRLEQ
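Material: HEK293 cells stably expressing human MrgX1 receptor | Quantity: 15,000 cells per well | Times: Cells plated overnight, dye loaded 0.5 h 37 °C, 0.5 h room temperature | Measured by: Kinetic Fluo-4 NW fluorescence of intracellular calcium | Control set: Positive and negative controls per plate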
RGS4 inh: human RGS4 inhibition; P49798; HEK293 M3R/RGS4 inducible, Fluo-4 calcium flux; hits give high values; triggered by carbachol at its EC20; B-score at 10 µM; actives 0.45% (n = 310,000); AID 463165;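 active = B-score, a plate-corrected calcium signal, over three deviations above library mean, with baseline fluorescence within five deviations of library mean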;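 note: RGS4 expression induced by doxycycline in cells with stable M3 receptor; B-score is computed from the integrated fluorescence ratio over baseline after carbachol; higher B-score means a larger calcium signal and so more RGS4 inhibition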
MrgX1 antagonist: blocks BAM8-22 activation of human MrgX1 receptor; Q96LB2; MRGX1-HEK293 calcium flux, Fluo-4, BAM8-22 antagonism; hits give low values; B-score at 10 µM; actives 1.3% (n = 310,000);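 active = calcium-response B-score plate-corrected more than 3 library SD below zero, starting fluorescence within 5 deviations, no agonist response on first addition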;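 note: peak minus trough fluorescence over baseline after final BAM8-22 challenge near maximal dose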
MrgX1 allo act: allosterically activates human MrgX1 receptor signaling | MrgX1-HEK293, Fluo-4 calcium flux, FDSS; hits give high values | B-score at 10 µM | actives 0.63% (n = 310,000) | AID 588675;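 active = plate-corrected calcium response at least 3 library SD above typical, normal starting fluorescence, not activating the receptor alone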;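 note: compound read alongside a low EC10 to EC30 dose of BAM8-22 agonist; peak minus trough fluorescence over baseline measured at the second addition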
RGS4 act: potentiators or activators of RGS4; HEK293 M3R/inducible RGS4, carbachol calcium flux Fluo4; hits give low values; B-score at 10 µM; actives 0.92% (n = 310,000);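 active = B-score of the integrated calcium signal more than 4 SD below the library mean, with starting fluorescence not abnormally high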;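 note: negative B-score means reduced calcium response which marks RGS4 activation or potentiation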
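Assay system: Inducible-RGS4 HEK293 cells carrying M3 receptor | Schedule: Compound preincubation 20 min at room temperature before agonist | Signal: Kinetic calcium fluorescence imaging with Fluo4-AM dye, 2 µM | Read-out basis: B score from integrated fluorescence ratio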
Starred values were filed as active, the others as inactive; i = inactive; . = not tested or not shown. This is a sample that favours compounds with a hit; in the whole collection about 3.5% have one here.

SMILES | MrgX1 ag | RGS4 inh | MrgX1 antagonist | MrgX1 allo act | RGS4 act
CCOC(=O)c1ccc(NC(=O)Cn2ncc(Cl)c(Cl)c2=O)cc1 | i | i | -5.2* | i | i
Cc1nc(SCC(=O)Nc2ccc3c(c2)OCO3)c(C#N)c2c1CCCC2 | i | i | i | i | i
C/C(=N\O)C(C)(C)Nc1ccc(Br)cc1 | 26* | i | i | i | i
CCCCn1nc(C(=O)Oc2ccc3c(C)cc(=O)oc3c2)c2ccccc2c1=O | i | i | -6.6* | i | i
CC1=CC(=O)C(C(C)C)=C/C1=N\OC(=O)c1cccc2nc(C)oc12 | i | i | -5* | i | i
O=c1cc(-c2ccc(O)c(O)c2)oc2cc(O)cc(O)c12 | i | i | i | i | i
O=C(Nc1ccccc1)C1=C[C@H](c2ccccc2)C[C@H](OCc2ccc(CO)cc2)O1 | i | i | i | 7.3* | i
C=CCNC(=S)NS(=O)(=O)c1cccs1 | i | i | i | i | i
CCCCCCCCCCCCCCCC(=O)OC(CC(=O)O)C[N+](C)(C)C (stereo not drawn) | i | . | i | i | .
C=CCNC(=S)NNC(=O)c1cccn(Cc2cccc(Cl)c2)c1=O | i | i | i | i | i
Cc1cc(C(=O)Nc2ccc(F)cc2)c2ccccc2n1 | i | i | i | i | i
COc1cc(/C=C2/C(=O)NN(c3ccc(C)c(Cl)c3)C2=O)cc([N+](=O)[O-])c1O | i | i | i | i | i
CC(c1ccccc1)C1CC(=O)N(Cc2ccco2)C1=O (stereo not drawn) | i | i | i | i | i
O=C1/C(=C/C=C/c2ccco2)SC(=S)N1c1ccc(O)cc1 | i | i | i | 16* | i
COc1ccccc1OCCOCCOc1ccc(C)cc1[N+](=O)[O-] | i | i | -7* | i | i
COc1ccccc1C(CNC(=O)c1ccc(-c2ccccc2Cl)o1)N1CCCC1 (stereo not drawn) | i | i | i | i | -7.1*
CCOC(=O)C1=NN(C(=O)Cc2ccccc2)C(O)(c2ccc(Cl)cc2)C1 (stereo not drawn) | i | i | i | i | i
C=CCN1CC(C(=O)N2CCC(Cc3ccc(Cl)cc3)(C(=O)OCC)CC2)CC1=O (stereo not drawn) | i | i | i | i | i
Cc1ccc(NC(=O)C(C)OC(=O)c2ccc(NC(=O)CC#N)cc2)cc1S(=O)(=O)N1CCOCC1 (stereo not drawn) | i | i | -4.5* | i | i
CC1(C)C(=O)OC(c2cccn2-c2ccc([N+](=O)[O-])cc2)C(C)(C)C1=O (stereo not drawn) | i | i | -5* | i | i
CN(C)[C@@H]1CCC[C@@H]1OC(=O)C(c1ccccc1)c1ccccc1 | i | i | i | i | -7*
CCOc1ccccc1N1CCN(Cc2cccc(OC)c2OC)CC1 | i | i | i | i | i
CCCCN1C(=O)C2(NNc3ccccc3O2)c2ccccc21 (stereo not drawn) | i | i | -6.1* | i | i
CC(OC(=O)c1cc(Br)ccc1O)C(=O)NC1(C#N)CCCCC1 (stereo not drawn) | i | i | i | i | i
COc1ccc(C2=CC(c3sccc3C)n3nnnc3N2)cc1 (stereo not drawn) | i | i | i | i | i
COc1ccc(C(C(=O)NC2CCCC2)N(C(=O)c2snc(C(N)=O)c2N)c2cccc(O)c2)cc1 (stereo not drawn) | i | i | i | 6.5* | i
CCOC(=O)N1CCN(C(=O)CCCn2c(=S)[nH]c3ccccc3c2=O)CC1 | i | i | i | i | i
N#CC1(C#N)[C@@H](C(=O)C23CC4CC(CC(C4)C2)C3)C12CCOCC2 | i | i | -6.6* | i | i
Cc1cccc(NC(=O)CCCCCN2C(=O)[C@@H]3Cc4ccccc4CN3C2=O)c1 | i | i | i | i | i
CCN(CC1CCCN(CCc2cccc(F)c2)C1)C(=O)c1cc(C)oc1C (stereo not drawn) | i | i | i | i | i
